The EternaBench riboswitch data

System: MS2 coat protein
Assay: apparent Kd, MS2 coat protein; higher = weaker binding; RNA-MaP array; FMN 200 µM where present
Method in brief: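 Green signal was scaled to red-channel RNA signal and control-cluster median Fmax, and the apparent Kd was taken as the median of filtered per-cluster binding-curve fits. The binding series used SNAP-549-labelled MS2 coat protein from 0.7 or 1.5 nM, doubling to 3 µM, on designs transcribed by stalled E. coli RNA polymerase on Illumina sequencing-chip clusters. Each series ran without and then with constant ligand in 100 mM Tris-HCl pH 7.5, 80 mM KCl, 4 mM MgCl2, BSA, DTT, yeast tRNA and Tween-20.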

[1] = designed as: OFF switch for flavin mononucleotide, no ligand
[2] = ligand present: flavin mononucleotide, designed as: OFF switch for flavin mononucleotide
[3] = designed as: ON switch for flavin mononucleotide, no ligand
[4] = ligand present: flavin mononucleotide, designed as: ON switch for flavin mononucleotide

Sequence	apparent Kd [1] [µM]	apparent Kd [2] [µM]	apparent Kd [3] [µM]	apparent Kd [4] [µM]
UCCUUCUGUUGAGGAUAUGUAAGACAGCAGCUGCUAUGGCGGCACGCUGAUACAGAAGGCAACAUGAGGAUCACCCAUGUUCAA	0.0204	0.073		
GGUUGGCGAGGAUAUACAUGAGGAUCACCCAUGUGGUCCUGUGGCUGAUCUUGCCUAUGUAGAAGGCGCAAAUC	0.0357	0.28		
GUAGCAUUCUGAGGAUAUGGGUUCCGGAAACGGACAUGAGGAUCACCCAUGUGGCGAAAGCCAUACUAGAAGGCAGUAUGCUAC			0.0779	0.00746
AUAUCAUACCAAGGAUAUUUAGGAUUUGUGUAGACAUGAGGAUCACCCAUGUGGCGUUAGUCACGGGAGAAGGUGGUAUGAUAU			0.622	0.105
UUAUACAUGAGGAUCUCCCAUGACAUGAGGAUCACCCAUGUGCAGGAUAUACGUGAUAUAAUAUAGUAGAAGGGCAGACUAUAU	0.119	0.13		
GCCUGCUGGCGAGGAUAUUCUGUGCGGUUCCGGCUCGUGUCUGUUACAUGAGGAUCACCCAUGUGGGAGAAGGUGUCUGCGGCC	0.00766	0.00834		
UAGGUUGUCGUAGGAUAUGUAGGAUAUUCCUACAUGAGGAUCACCCAUGUUAGCAUGGAAGAAGGACAGAAGGACGAUGACCUU			0.889	0.0156
UCAUGUAUGUAGGAUAUCGAUGUCCUUGGACAUCGAGAAGGACGUACAUGAGGAUCACCCAUGUAACUUGCAUG	0.0254	0.0168		
GGAGCACACAUUAACAUGAGGAUCACCCAUGUCAAAAGACAUGAGGAUAUGGUUCCGAAAAGGAUCCAGAAGGCAUGGUGCUCC			0.356	0.0155
AAAAUACAUGAGGAUCACCCAUGUUAGGAUAUGCAAAGCCCAGUUAGCUUUUGGGUAGGUAGAAGGGACGGGUA	0.0234	0.0202		
CUUAUACAUGAGGAUCACCCAUGUUAGGAUAUUCGCCCGCAUUGGAAGUCCGGUCUUGGAAGAAGGAACGUGGG	0.0368	0.0591		
CGCGAACAUGAGGAUCACCCAUGUGGGUGGAACGUAGGAUAUACGUAGGUCUUUAAUACAGUAGAAGGACGUUCGC			0.264	0.118
AGCUAGUCAGGAUAUACGAACAUGUCAAAAGACGUGAAGGGACAUGAGGAUCACCCAUGUAGAAGGGACUAGCC	0.0267	0.17		
ACGUGACGGUUCGCGAGUGGACGGAGAAGGCAGACAUGAGGAUCACCCAUGUGAGCCUGCUAUUCUGAGGAUAUCCGUUCGCAC	0.0257	0.13		
GUCAGCUCGUGAGGAUAUACAUCACUGCUUCGGCAGUGUAUUAAGAUCACAUGAGGAUCACCCAUGUAGAAGGCACGAGCUGAU	0.0425	0.62		
AAGCUGCGCCAGAAGGGACCGACAUGAGGAUCACCCAUGUCCACAAGAGUCAGGAUAUGGCGUGGAGGCUCGUUUAAGUCCAGG			0.0111	0.00519
AAAGUUGGUAGGCCCUCGGAACAUGAGGAUCACCCAUGUAAGGAGGAUAUGCCCGGUACCCGCUGGCAGAAGGCCUUAUAAUAA	0.0105	0.0616		
AUAUUAAUAGUAAGGAUAUGCGUGUAUGUAGUUAUGCAGAAGGUACAUGAGGAUCACCCAUGUAUUAAUGUGUA	0.0142	0.0154		
AAGAGACAUCAGAAGGGAACCCAAACGCGCGGUUCAGGAUAUGAGAUCUUAUGUAGUUCGACAUGAGGAUCACCCAUGUCCGCG			0.101	0.00822
UUAGCAACAUGAGGAUCACCCAUGUAGGAUAUCGCUAUUGUAAUCAUGAAACAUGAUUACAAUAGCGAGAAGGACAUAUGCUAU	0.0101	0.0117		
GCCAGGAUGUAAGGAUAUGCUGAGGAUAACUCAGCAGAAGGUACAUGAGGAUCACCCAUGUAAUCCAAUAAUAAAUAACCUGGC	0.0118	0.0238		

Sequence	apparent Kd [1] [µM]	apparent Kd [2] [µM]	apparent Kd [3] [µM]	apparent Kd [4] [µM]
CGCGAUGCGGUUGGCCCUGGGCGAGAGGAUAUGGGCAGCGGGACAUGAGGAUCACCCAUGUUCUCUCAGAAGGCUCGAGCAGGC			0.217	0.0347
UGUGUGUGGGCAGGAUAUGCAUGAAGAUGUAUGAUGUAGUGUGAUGUAACAUGAGGAUCACCCAUGUAGAAGGGCCGGUGUGUG	0.116	0.139		
UGGUUCAUGGGAGGAUAUCCUCAAGAACAUGAGGAUCACCCAUGUAAUUAUAAGCCGAAAGGCAUGGAGAAGGCCCAUGAACCU			0.0675	0.0169
GGAUAGGACAGAGGAUAUACGUGCUAGAGAUACUAGCAAAUAAUCCUUACAUGAGGAUCACCCAUGUAGAAGGCUGUCCUAUCG	0.0202	0.048		
AAUAAACUCACAGGAUAUAGCAUAGUCGGCGUGAACUUAAUGGCGACUAUGCUAGAAGGGUGACCACAUGAGGAUCACCCAUGU			0.71	0.149
UUACAUACAAAGGUACAUGAGGAUCACCCAUGUUUGUUGGGAAGAAGGGUAACAAUACUACACAUACAGGAUAUUUCACAAACA			0.049	0.0354
CCGGAAUCCUAGGAUAUGCUAGACGAAAGUCUAGCAGAAGGAGGAACAUGAGGAUCACCCAUGUGUCCUACCGG	0.0186	0.025		
CGUCGAUACCAGAAGGACAUGAGGAUCACCCAUGUAGGAUAUGGGUGACCGGGAUGGCAGACACGGUGCCCGGGCACAUGCGAC			0.0289	0.00954
AUCCCGCGAGGAUAUACAUGAGGAUCACCCAUGUAGGUUCUGGAUGGGCGAAAUUUGUGUAGAAGGCGCACCAA	0.0334	0.0261		
UGAUAGGACAGAGGAUAUACAGAUAGGAUCUACUAUCAAACAUUCCUGACAUGAGGAUCACCCAUGUAGAAGGCUGUCCUAUCU	0.0219	0.0728		
AGGUAACAUGAGGAUCACCCAUGUCAGGAUAUCAGUAAGAUUAGAAUAGAGUAGAGGAUGAGAAGGGACUAUAU	0.047	0.0418		
AGCAGACGAGGAUAUAGAUUUAAGUACAUGAGGAUCACCCAUGUACACAUGUAUUUAGAUUUAGAAGGCGUCUGCU	0.666	0.664		
AUACCUUAUGAGAAGGCGGUCAUGAAACAUGAUCGAGGAUAUCAUGUAAACAUGAGGAUCACCCAUGUAUGGGUAUUAUGGUAC			0.0382	0.0102
GUGGACUACGUAGGAUAUGUAGGAUAUUCCUACAUGAGGAUCACCCAUGUUAGCAUGGAAGAAGGACAGAAGGACGUGGUCCAG			1.13	0.016
UGAUGAGGUUAGAAGGUACAGAGUAGUGGACCAAACAUGAGGAUCACCCAUGUCAUGGGAGGGAGUAAGGAUAUAAAGUUGUAG	0.0637	0.0512		
UGGUGUGAAGGAUAUACAUGAGGAUCACCCAUGUAUGUGGUGUGUGUUGAGGUGGAGGGUAGAAGGUCAGGUGG	0.0382	0.0395		
AAAAAGUCAGGAUAUACGAAAAAAAAAAAAAAAAAAAAAAAGUAGAAGGGACAUGAGGAUCACCCAUGUAAAAA	0.0782	0.0588		
UCGCUGCGAGGAUAUACGUUUGCGCGUUUUCGUUUGCGCGUACAUGAGGAUCACCCAUGUAGAAGGCGCGCUGC	0.0154	0.0155		
UGAGCAUCAGGAUAUACGUGACGACCGUGAGGUCGAAGGUUACAUGAGGAUCACCCAUGUAGAAGGGAUGUUCU	0.0265	0.0579		
GUUGUACGAGGAUAUACAUGAGGAUCACCCAUGUGUGUUGUGGGCGACGUACGUUUAUGUAGAAGGCGUGCGGC	0.0636	0.115		
AGCUACGUUUCGUAGCAGUGUCAUCGAGAAGGCCUUAUAACAUGAGGAUCACCCAUGUUUGCAUGGGAGGAUAUCGAUGAUACA			0.0201	0.00563
